The values that follow come from ChEMBL document CHEMBL1140069, “In vitro antifungal activity of polyfunctionalized 2-(hetero)arylquinolines prepared through imino Diels-Alder reactions” (2008).

As usually defined, the inhibition is the relative decrease from the control value, in per cent. A low value points to a response near the control.

Structures are written as SMILES. Values after ≈ are worked out from the molar mass of the structure shown.

Type in all cases: functional
Experiment [1] deals with Trichophyton mentagrophytes. Briefly: Antifungal activity against Trichophyton mentagrophytes ATCC 9972 after 48 hrs by broth microdilution technique. Conditions: ATCC 9972, 48 h. The method in brief:
(§1)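 CLSI broth microdilution: M-27 A2 for yeasts and M-38 A for filamentous fungi. Medium is RPMI-1640 buffered to pH 7.0 with MOPS. Compound is diluted twofold from 250 to 0.98, final DMSO ≤2%. Inoculum is 1–5 × 10³ CFU/mL. Plates are incubated at 35 °C in a moist, dark chamber and read visually at 48 h. MIC100 is the lowest concentration giving total growth inhibition versus drug-free control.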
A general note: Broth dilution looks for growth in wells or tubes with falling amounts of substance.

For experiment [2], the system named is Trichophyton rubrum. Briefly: Antifungal activity against Trichophyton rubrum C135 isolate. The note with it: read-out: MIC100.
For experiment [3], the system named is Trichophyton rubrum. Briefly: Antifungal activity against Trichophyton rubrum C133 isolate. Conditions: read-out: MIC100.
In experiment [4] the test system is Trichophyton mentagrophytes. Kind of experiment: Antifungal activity against Trichophyton mentagrophytes C943 isolate. Conditions: read-out: MIC100.
Another experiment has as its system Aspergillus fumigatus. Kind of experiment: Antifungal activity against Aspergillus fumigatus ATTC 26934 after 48 hrs by broth microdilution technique. The method in brief:
as §1

Experiment [5] relates to Trichophyton mentagrophytes. Kind of experiment: Antifungal activity against Trichophyton mentagrophytes C132 isolate. The note with it: read-out: MIC100.
Another experiment concerns Nannizzia gypsea. Kind of experiment: Antifungal activity against Microsporum gypseum C115 after 48 hrs by broth microdilution technique. A digest of the protocol: as §1
A further experiment concerns Aspergillus niger. Briefly: Antifungal activity against Aspergillus niger ATCC 9029 after 48 hrs by broth microdilution technique. Conditions: ATCC 9029, 48 h. A digest of the protocol:
as §1

The subject of experiment [6] is Trichophyton mentagrophytes. Briefly: Antifungal activity against Trichophyton mentagrophytes C539 isolate. Conditions: read-out: MIC100.
In another experiment the test system is Saccharomyces cerevisiae. Briefly: Antifungal activity against Saccharomyces cerevisiae ATCC 9763 after 48 hrs by broth microdilution technique. Conditions: ATCC 9763, 48 h. The method in brief: as §1
For the next experiment, the system named is Aspergillus flavus. Briefly: Antifungal activity against Aspergillus flavus ATCC 9170 after 48 hrs by broth microdilution technique. The note with it: ATCC 9170, 48 h. A digest of the protocol: as §1
Experiment [7] relates to Candida albicans. Kind of experiment: Antifungal activity against Candida albicans ATCC 10231 after 48 hrs by broth microdilution technique. The note with it: ATCC 10231, 48 h. The method in brief: as §1
Experiment [8] concerns Cryptococcus neoformans. Kind of experiment: Antifungal activity against Cryptococcus neoformans ATCC 32264 after 48 hrs by broth microdilution technique. Conditions: ATCC 32264, 48 h. The method in brief: as §1
The test system of experiment [9] is Trichophyton rubrum. Kind of experiment: Antifungal activity against Trichophyton rubrum C137 isolate. The note with it: read-out: MIC100.
Experiment [10] concerns Trichophyton rubrum. Kind of experiment: Antifungal activity against Trichophyton rubrum C136 isolate. The note with it: read-out: MIC100.
Experiment [11] deals with Trichophyton rubrum. Briefly: Antifungal activity against Trichophyton rubrum C110 after 48 hrs by broth microdilution technique. The method in brief: as §1
The test system of experiment [12] is Trichophyton mentagrophytes. Kind of experiment: Antifungal activity against Trichophyton mentagrophytes C364 isolate. The note with it: read-out: MIC100.
In experiment [13] the test system is Trichophyton mentagrophytes. Briefly: Antifungal activity against Trichophyton mentagrophytes C131 isolate. Conditions: read-out: MIC100.
The subject of experiment [14] is Cryptococcus neoformans. Briefly: Antimicrobial activity against Cryptococcus neoformans ATCC 32264 at 6.25 ug/ml after 48 hrs. The note with it: ATCC 32264, 48 h. A digest of the protocol: (§2)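 Percent growth inhibition in 96-well microplates. Compound stocks in DMSO (≤2%) were diluted in RPMI-1640 to final 100–6.25 µg/mL, and 100 µL inoculum was added (final 200 µL). Controls were a growth well (inoculum with matching DMSO, no compound) and a sterility well (no inoculum). Inhibition was calculated against growth and sterility wells.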

Experiment [15] concerns Candida albicans. Briefly: Antimicrobial activity against Candida albicans C127 isolate at 6.25 ug/ml after 24 hrs. The note with it: C127, 24 h. A digest of the protocol: (§3)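 Growth-inhibition microplate test. Strains are grown on Sabouraud-chloramphenicol agar for 48 h at 30 °C, and inoculum is added to RPMI-1640 containing compound at a final 100–6.25, with DMSO ≤2%. Each strain has a growth control (same DMSO, no compound) and a sterility control.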

Experiment [16] relates to Candida albicans. Briefly: Antimicrobial activity against Candida albicans C130 isolate at 6.25 ug/ml after 24 hrs. The method in brief:
as §3

The next experiment has as its system Pichia kudriavzevii. Briefly: Antimicrobial activity against Candida krusei C117 isolate at 6.25 ug/ml after 24 hrs. A digest of the protocol: as §2
The subject of experiment [17] is Candida albicans. Briefly: Antimicrobial activity against Candida albicans ATCC 10231 at 6.25 ug/ml after 24 hrs. The note with it: ATCC 10231, 24 h. The method in brief:
as §3

Experiment [18] has as its system Cryptococcus neoformans. Kind of experiment: Antimicrobial activity against Cryptococcus neoformans IM 042074 isolate at 6.25 ug/ml after 48 hrs. A digest of the protocol:
as §2

The test system of experiment [19] is Cryptococcus neoformans. Kind of experiment: Antimicrobial activity against Cryptococcus neoformans IM 031631 isolate at 6.25 ug/ml after 48 hrs. The method in brief: as §2
Experiment [20] concerns Cryptococcus neoformans. Briefly: Antimicrobial activity against Cryptococcus neoformans IM 052470 isolate at 6.25 ug/ml after 48 hrs. The method in brief:
as §2

In experiment [21] the test system is Candida albicans. Kind of experiment: Antimicrobial activity against Candida albicans C129 isolate at 6.25 ug/ml after 24 hrs. The method in brief:
as §3

Experiment [22] concerns Cryptococcus neoformans. Kind of experiment: Antimicrobial activity against Cryptococcus neoformans IM 961951 isolate at 6.25 ug/ml after 48 hrs. A digest of the protocol:
(§4)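 Clinical Cryptococcus isolates kept on Sabouraud-dextrose agar slopes; inoculum 1–5 × 10³ CFU/mL. Quinoline DMSO stocks were diluted in RPMI-1640 to final 100–6.25 µg/mL, with DMSO ≤2%. An equal volume of inoculum was added (200 µL per well). Run in triplicate.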

Experiment [23] relates to Candida albicans. Briefly: Antimicrobial activity against Candida albicans C128 isolate at 6.25 ug/ml after 24 hrs. The method in brief: as §3
Experiment [24] concerns Cryptococcus neoformans. Briefly: Antimicrobial activity against Cryptococcus neoformans IM 031706 isolate at 6.25 ug/ml after 48 hrs. The method in brief: as §2
Experiment [25] deals with Candida albicans. Kind of experiment: Antimicrobial activity against Candida albicans C126 isolate at 6.25 ug/ml after 24 hrs. The method in brief:
as §3

The subject of experiment [26] is Cryptococcus neoformans. Briefly: Antimicrobial activity against Cryptococcus neoformans IM 00319 isolate at 6.25 ug/ml after 48 hrs. The method in brief: as §2
The subject of experiment [27] is Cryptococcus neoformans. Briefly: Antimicrobial activity against Cryptococcus neoformans IM 983036 isolate at 6.25 ug/ml after 48 hrs. A digest of the protocol:
as §4

In experiment [28] the test system is Cryptococcus neoformans. Briefly: Antimicrobial activity against Cryptococcus neoformans IM 972724 isolate at 6.25 ug/ml after 48 hrs. A digest of the protocol:
as §4

Experiment [29] deals with Cryptococcus neoformans. Kind of experiment: Antimicrobial activity against Cryptococcus neoformans IM 972751 isolate at 6.25 ug/ml after 48 hrs. The method in brief: as §4
The test system of the next experiment is Candida tropicalis. Briefly: Antimicrobial activity against Candida tropicalis C131 isolate at 6.25 ug/ml after 24 hrs. A digest of the protocol: as §2
A further experiment relates to Candida parapsilosis. Kind of experiment: Antimicrobial activity against Candida parapsilosis C124 isolate at 6.25 ug/ml after 24 hrs. Conditions: Lodderomyces parapsilosis. A digest of the protocol:
as §2

Experiment [30] concerns Cryptococcus neoformans. Kind of experiment: Antimicrobial activity against Cryptococcus neoformans IM 983040 isolate at 6.25 ug/ml after 48 hrs. A digest of the protocol:
as §4

In a further experiment the test system is Nakaseomyces glabratus. Briefly: Antimicrobial activity against Candida glabrata C115 isolate at 6.25 ug/ml after 24 hrs. The method in brief:
as §2

`Cc1cc(-c2ccncc2)nc2c(C)cccc12`: the MIC was 12.5 µg/mL (≈ 53.3 µM) in [1]; 7.8 µg/mL (≈ 33.3 µM) in the experiment on Trichophyton rubrum [2]; 15.6 µg/mL (≈ 66.6 µM) in the experiment with Trichophyton rubrum [3]; 7.8 µg/mL (≈ 33.3 µM) in experiment [4]; more than 250 µg/mL against Aspergillus fumigatus; 7.8 µg/mL (≈ 33.3 µM) in experiment [5]. In addition, the MIC in the experiment on Nannizzia gypsea is 12.5 µg/mL (≈ 53.3 µM); in the experiment with Aspergillus niger it was more than 250 µg/mL; in experiment [6], 7.8 µg/mL (≈ 33.3 µM); in the experiment with Saccharomyces cerevisiae, more than 250 µg/mL; against Aspergillus flavus it was more than 250 µg/mL; with Candida albicans [7], more than 250 µg/mL. The MIC in the experiment with Cryptococcus neoformans [8] is more than 250 µg/mL; in the experiment on Trichophyton rubrum [9] it was 7.8 µg/mL (≈ 33.3 µM); in the experiment on Trichophyton rubrum [10], 7.8 µg/mL (≈ 33.3 µM); in the experiment on Trichophyton rubrum [11] (read-out: MIC) it was 12.5 µg/mL (≈ 53.3 µM); in the experiment on Trichophyton rubrum [11] (read-out: MIC100), 7.8 µg/mL (≈ 33.3 µM); in experiment [12], 7.8 µg/mL (≈ 33.3 µM). Besides, in experiment [13], the MIC stood at 31.2 µg/mL (≈ 133 µM).

Regarding `C[C@@H]1[C@H](O)[C@@H](C)/C=C/C=C/C=C/C=C/C=C/C=C/C=C/[C@H](O[C@@H]2O[C@H](C)[C@@H](O)[C@H](N)[C@@H]2O)C[C@@H]2O[C@](O)(C[C@@H](O)C[C@@H](O)[C@H](O)CC[C@@H](O)C[C@@H](O)CC(=O)O[C@H]1C)C[C@H](O)[C@H]2C(=O)O` [AMPHOTERICIN B], the inhibition at 6.25 µg/mL with Cryptococcus neoformans [14], in the experiment on Candida albicans [15], with Candida albicans [16], in the experiment on Pichia kudriavzevii, in the experiment with Candida albicans [17] and in the experiment on Cryptococcus neoformans [18] was 100% in each case. For the same compound, the inhibition at 6.25 µg/mL in the experiment with Cryptococcus neoformans [19], in the experiment on Cryptococcus neoformans [20], in the experiment with Candida albicans [21], in the experiment with Cryptococcus neoformans [22], with Candida albicans [23] and in the experiment with Cryptococcus neoformans [24] was 100% in each case. Further, the inhibition at 6.25 µg/mL in the experiment with Candida albicans [25], in the experiment with Cryptococcus neoformans [26], in the experiment with Cryptococcus neoformans [27], in the experiment with Cryptococcus neoformans [28], with Cryptococcus neoformans [29] and in the experiment on Candida tropicalis was 100% each time. In addition, the inhibition at 6.25 µg/mL in the experiment with Candida parapsilosis, in the experiment on Cryptococcus neoformans [30] and with Nakaseomyces glabratus was 100% throughout. In addition, the MIC in the experiment on Aspergillus fumigatus came to 0.5 µg/mL (≈ 0.541 µM); in the experiment on Aspergillus niger, 0.5 µg/mL (≈ 0.541 µM); in the experiment on Saccharomyces cerevisiae, 0.5 µg/mL (≈ 0.541 µM); with Aspergillus flavus it was 0.5 µg/mL (≈ 0.541 µM); in the experiment with Candida albicans [7], 1 µg/mL (≈ 1.08 µM); against Cryptococcus neoformans [8], 0.25 µg/mL (≈ 0.271 µM).
